One experiment relates to CCRF-CEM. The experiment is described as follows: Growth inhibitory activity against human lymphoblastic leukemia cells(CCRF-CEM). To be noted: read-out: ID50 (the source's name). It counts as functional. The essentials:
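Log-phase human lymphoblastic leukemia CCRF-CEM cells grown in suspension culture. Compounds dissolved in Me2SO, final growth medium contained 5% Me2SO. Test solutions kept at 0-4 °C, protected from light, homogeneity checked by HPLC before testing. ID50 reported in ng/mL.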

The species named for another experiment is Mus musculus. The experiment is described as follows: Male CDF1 hybrid treated mice out of seven which survived over 60 days after the treatment. It counts as functional. The procedure, abridged:
(§1)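 Male CDF1 mice, seven per group, given 10^6 P388 cells ip on day 0. Drugs were given ip in 10% Me2SO-saline on days 1, 5 and 9, with solutions kept at 0-4 °C, protected from light and checked for homogeneity by HPLC. A range of doses was run and the optimal nontoxic dose reported. Read-outs were median survival time, percent increase in life span, and cures (over-60-day survivors, average of two experiments).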

Experiment [1] deals with P388. The experiment is described as follows: Percent increase in life span observed in P-388 cells infected male CDF1 hybrid mice after intraperitoneal administration at 750 ug/kg optimal dose. The format is functional, Mus musculus. The procedure, abridged:
as §1

The subject of experiment [2] is P388. Nature of the experiment: Median survival time observed in P-388 cells infected male CDF1 hybrid mice after intraperitoneal administration at 750 ug/kg optimal dose. The format is functional, Mus musculus. The procedure, abridged: as §1

The structures appear in SMILES notation. ≈ marks a conversion by molar mass, not a printed value.

`Cc1c2oc3c(C)c4oc(-c5ccccc5)nc4c(C(=O)N[C@@H]4C(=O)N[C@H](C(C)C)C(=O)N5CCC[C@H]5C(=O)N(C)CC(=O)N(C)[C@@H](C(C)C)C(=O)O[C@@H]4C)c3nc-2c(C(=O)N[C@@H]2C(=O)N[C@H](C(C)C)C(=O)N3CCC[C@H]3C(=O)N(C)CC(=O)N(C)[C@@H](C(C)C)C(=O)O[C@@H]2C)cc1=O`: the IC50 in the experiment with CCRF-CEM amounted to 0.31 µg/mL (≈ 0.228 µM). The Cures in the experiment listed under Mus musculus worked out at 2. In the experiment with P388 [1], this molecule displayed an ILS of 300%. Also, in the experiment on P388 [2], the MST came to 44 days.

For orientation: ILS means the gain in survival time of treated over control animals, in per cent.

The record behind these values is ChEMBL document CHEMBL1122395, “Tetracyclic chromophoric analogues of actinomycin D: synthesis, structure elucidation and interconvertibility from one form to another, antitumor activity, and structure-activity relationships” (1983).
